# Measured values of several laboratories.
# Each line is one published result; the experiments were not run side by side.
# FGFR3: Fibroblast growth factor receptor 3 (FGFR3, Homo sapiens, UniProt P22607)
# FGFR3 G697C: Fibroblast growth factor receptor 3 (FGFR3, Homo sapiens, UniProt P22607, G697C)
SMILES,target,test,conditions,endpoint,value
C[C@H]1CC[C@H](n2c3cnccc3c3cnc(Nc4ccc5c(n4)CCN(C(=O)CO)C5)nc32)CC1,FGFR3,"cell-free assay, competition with immobilised ligand",1 µM,remaining binding,100%
COc1ccc2oc(-c3ccc4nc(N)oc4c3)c/c(=N\c3ccccc3NC(=O)CCN)c2c1,FGFR3,binding,1 µM,remaining binding,107%
C#Cc1cnc(Nc2ccnc(CO)c2)nc1Nc1ccccc1S(C)(=O)=NC#N (stereo not drawn),FGFR3,cell-free assay,1 µM,remaining signal,28%
CCCCC(=O)Nc1ccc(-c2ccc3ncn(CCC)c(=O)c3c2)cn1,FGFR3,"binding, competition with immobilised ligand",0.5 µM,remaining binding,96%
Cc1ccc(NC(=O)c2ccnc(C(F)(F)F)c2)cc1-c1cc(OCCO)nc(N2CCOCC2)c1,FGFR3,"binding, competition with immobilised ligand",1 µM,remaining binding,90%
C=CC(=O)N1CCC([C@@H]2CCNc3c(C(N)=O)c(-c4ccc(Oc5ccccc5)cc4)nn32)CC1,FGFR3 G697C,cell-free assay,1 µM,inhibition,14%
N#Cc1ccc(NC(=O)Nc2ccccc2)cc1,FGFR3,"cell-free assay, competition with immobilised ligand",25 µM,remaining binding,100%
CO[C@@H]1[C@H](N(C)C(=O)c2ccccc2)C[C@H]2O[C@]1(C)n1c3ccccc3c3c4c(c5c6ccccc6n2c5c31)C(=O)NC4,FGFR3,"enzyme activity, inhibitor",1 µM,inhibition,3%
C1=C/COCc2cc(ccc2OCCN2CCCC2)Nc2nccc(n2)-c2cccc(c2)COC/1,FGFR3 G697C,binding,0.1 µM,remaining binding,100%
